Drawing on BindingDB's records for doi:10.1021/jm0600794 (University of Innsbruck, 2006), this text covers IC50 for one molecule.

Molecules are shown by their SMILES.

The experiment concerns the target T1, Glucocorticoid receptor (Homo sapiens, UniProt P04150).
T1 sequence (P04150 whole entry): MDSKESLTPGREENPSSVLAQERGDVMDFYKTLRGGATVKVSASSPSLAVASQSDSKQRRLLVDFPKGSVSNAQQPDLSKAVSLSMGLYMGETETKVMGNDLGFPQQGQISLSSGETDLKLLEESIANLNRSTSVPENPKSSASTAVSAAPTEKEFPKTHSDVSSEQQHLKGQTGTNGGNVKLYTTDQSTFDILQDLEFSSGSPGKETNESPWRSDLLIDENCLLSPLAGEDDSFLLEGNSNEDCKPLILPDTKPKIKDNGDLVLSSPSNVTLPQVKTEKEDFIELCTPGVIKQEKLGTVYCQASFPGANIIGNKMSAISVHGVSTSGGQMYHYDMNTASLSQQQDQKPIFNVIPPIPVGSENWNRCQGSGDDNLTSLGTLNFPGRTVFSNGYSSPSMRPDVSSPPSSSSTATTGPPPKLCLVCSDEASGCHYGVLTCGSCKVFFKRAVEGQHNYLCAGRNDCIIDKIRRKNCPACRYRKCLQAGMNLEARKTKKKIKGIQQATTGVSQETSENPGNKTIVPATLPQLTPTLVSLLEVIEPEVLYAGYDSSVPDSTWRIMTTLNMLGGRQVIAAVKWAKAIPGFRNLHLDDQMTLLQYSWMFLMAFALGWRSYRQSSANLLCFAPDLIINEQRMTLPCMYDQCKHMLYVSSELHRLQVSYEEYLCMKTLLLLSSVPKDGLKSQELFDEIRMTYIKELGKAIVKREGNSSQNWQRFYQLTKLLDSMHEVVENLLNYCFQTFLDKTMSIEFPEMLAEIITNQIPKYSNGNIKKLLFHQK
Kind of experiment: Inhibition of GR-mediated transactivation of galactosidase reporter gene in HEK293 cells expressing 11betaHSD1. A digest of the protocol: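 HEK-293 cells transfected with pMMTV-LacZ, pCMV-LUC, GR, 11β-HSD1 and H6PDH plasmids. After 6 h, washed into steroid-free medium, then 24 h with 250 nM cortisone and graded inhibitor. β-Galactosidase normalized to luciferase, as % of steroid-only control. IC50 from four independent experiments, means ± SD.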

For orientation: IC50 means the concentration that inhibits the measured activity by half. Regarding `CC(=O)OC1CC[C@]2(C)C3=C(C(=O)C[C@H]2C1(C)C)[C@]1(C)CCC(C(C)CCC(=O)O)[C@@]1(C)CC3=O` (stereo partly drawn) [4-((5R,10S,13R,14R)-3-acetoxy-4,4,10,13,14-pentamethyl-7,11-dioxo-2,3,4,5,6,7,10,11,12,13,14,15,16,17-tetradecahydro-1H-cyclopenta[a]phenanthren-17-yl)pentanoic acid], 2090 nM corresponded to half-maximal inhibition (IC50).
